In ChEMBL document CHEMBL2034859, “Simple, fast and efficient synthesis of β-keto esters from the esters of heteroaryl compounds, its antimicrobial study and cytotoxicity towards various cancer cell lines” (Bioorg Med Chem Lett, 2012):
In brackets after ≈: the same amount, converted by molar mass.

Experiments:
NCI-H460 = experiment: Cytotoxicity against human NCI-H460 cells at 10 uM after 48 hrs by WST-1 assay; type: functional
Summary of the method: (§1)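 Cells from ATCC, grown in DMEM with 10% heat-inactivated FBS at 37 °C in humidified 5% CO2. Log-phase cells seeded at 5 × 10^3 cells/well and left to recover overnight, then exposed to varying compound concentrations for 48 h. Controls received medium with 0.2% DMSO vehicle. CCK-8 ([…]) reagent added at 5 µL/well for 2 h, then absorbance read.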

Calu-1 = experiment: Cytotoxicity against human Calu1 cells at 10 uM after 48 hrs by WST-1 assay; type: functional
Summary of the method: (§2)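 Cells from ATCC were grown in DMEM with 10% heat-inactivated FBS at 37 °C in 5% CO2. Log-phase cells were seeded at 5 × 10^3 per well and left to recover overnight. They were then exposed to a range of compound concentrations for 48 h, with 0.2% DMSO as the vehicle control. CCK-8 (WST) reagent was added for 2 h and absorbance was measured.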

ACHN = experiment: Cytotoxicity against human ACHN cells at 10 uM after 48 hrs by WST-1 assay; type: functional; summary of the method: as §2
PANC-1 = experiment: Cytotoxicity against human PANC1 cells at 10 uM after 48 hrs by WST-1 assay; type: functional; summary of the method: as §1
HCT-116 = experiment: Cytotoxicity against human HCT116 cells at 10 uM after 48 hrs by WST-1 assay; type: functional; summary of the method: as §2
Pseudomonas aeruginosa [1] = experiment: Antibacterial activity against Pseudomonas aeruginosa ATCC 27853 after 24 hrs; type: functional; details: ATCC 27853, 24 h
Talaromyces marneffei [2] = experiment: Antifungal activity against Penicillium marneffei after 3 to 4 days; type: functional
Aspergillus flavus [3] = experiment: Antifungal activity against Aspergillus flavus NCIM 524 after 3 to 4 days by serial plate dilution method
Aspergillus fumigatus [4] = experiment: Antifungal activity against Aspergillus fumigatus NCIM 902 after 3 to 4 days by disc diffusion method; type: functional
Escherichia coli [5] = experiment: Antibacterial activity against Escherichia coli ATCC 25922 after 24 hrs; type: functional; details: ATCC 25922, 24 h
[6] = system: Trichophyton mentagrophytes; experiment: Antifungal activity against Trichophyton mentagrophytes after 3 to 4 days; type: functional
Summary of the method: (§3)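 Compounds were dissolved in DMSO and tested by serial plate dilution. Activity was read as the diameter of the inhibition zone, with ciclopiroxolamine as the reference standard. Penicillium marneffei and Trichophyton mentagrophytes were recultured isolates.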

Escherichia coli [7] = experiment: Antibacterial activity against Escherichia coli ATCC 25922 after 24 hrs by disc diffusion method; type: functional
Summary of the method: (§4)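 Disc diffusion susceptibility test. The Klebsiella pneumoniae strain was a recultured isolate, not an ATCC stock.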

Aspergillus fumigatus [8] = experiment: Antifungal activity against Aspergillus fumigatus NCIM 902 after 3 to 4 days; type: functional; summary of the method: as §3
Aspergillus flavus [9] = experiment: Antifungal activity against Aspergillus flavus NCIM 524 after 3 to 4 days; type: functional
Pseudomonas aeruginosa [10] = experiment: Antibacterial activity against Pseudomonas aeruginosa ATCC 27853 after 24 hrs by disc diffusion method; type: functional; summary of the method: as §4
[11] = system: Trichophyton mentagrophytes; experiment: Antifungal activity against Trichophyton mentagrophytes after 3 to 4 days by disc diffusion method; type: functional
Staphylococcus aureus [12] = experiment: Antibacterial activity against Staphylococcus aureus ATCC 25923 after 24 hrs; type: functional; details: ATCC 25923, 24 h
Staphylococcus aureus [13] = experiment: Antibacterial activity against Staphylococcus aureus ATCC 25923 after 24 hrs by disc diffusion method; type: functional; summary of the method: as §4
Klebsiella pneumoniae [14] = experiment: Antibacterial activity against Klebsiella pneumoniae after 24 hrs by disc diffusion method; type: functional; summary of the method: as §4
Talaromyces marneffei [15] = experiment: Antifungal activity against Penicillium marneffei after 3 to 4 days by disc diffusion method; type: functional
Klebsiella pneumoniae [16] = experiment: Antibacterial activity against Klebsiella pneumoniae after 24 hrs; type: functional

| Compound | Activity (NCI-H460) [%] | Activity (Calu-1) [%] | Activity (ACHN) [%] | Activity (PANC-1) [%] | Activity (HCT-116) [%] | MIC (Pseudomonas aeruginosa [1]) [µg/mL] | MIC (Talaromyces marneffei [2]) [µg/mL] | inhibition zone (IZ) (Aspergillus flavus [3]) [mm] | inhibition zone (IZ) (Aspergillus fumigatus [4]) [mm] | MIC (Escherichia coli [5]) [µg/mL] | MIC [6] [µg/mL] | inhibition zone (IZ) (Escherichia coli [7]) [mm] | MIC (Aspergillus fumigatus [8]) [µg/mL] | MIC (Aspergillus flavus [9]) [µg/mL] | inhibition zone (IZ) (Pseudomonas aeruginosa [10]) [mm] | inhibition zone (IZ) [11] [mm] | MIC (Staphylococcus aureus [12]) [µg/mL] | inhibition zone (IZ) (Staphylococcus aureus [13]) [mm] | inhibition zone (IZ) (Klebsiella pneumoniae [14]) [mm] | inhibition zone (IZ) (Talaromyces marneffei [15]) [mm] | other results |
| --- | --- | --- | --- | --- | --- | --- | --- | --- | --- | --- | --- | --- | --- | --- | --- | --- | --- | --- | --- | --- | --- |
| CCOC(=O)CC(=O)c1cnc2ccccc2c1 | 20 | 23 | 20 | 26 | 28 | – | – | – | – | – | – | – | – | – | – | – | – | – | – | – | – |
| CCOC(=O)CC(=O)c1cccc2sc(Br)nc12 | 14 | 19 | 31 | 27 | 39 | 6.25 (≈ 19 µM) | 12.5 (≈ 38.1 µM) | 19 | 18 | 6.25 (≈ 19 µM) | 12.5 (≈ 38.1 µM) | 22 | 12.5 (≈ 38.1 µM) | 12.5 (≈ 38.1 µM) | 22 | 17 | 6.25 (≈ 19 µM) | 21 | 23 | 17 | MIC (Klebsiella pneumoniae [16]): 6.25 µg/mL (≈ 19 µM) |
| CCOC(=O)CC(=O)c1sc(Cl)nc1C | 24 | 32 | 37 | 29 | 48 | – | – | – | – | – | – | – | – | – | – | – | – | – | – | – | – |
| CCOC(=O)CC(=O)c1cnccn1 | 20 | 16 | 34 | 27 | 30 | – | – | – | – | – | – | – | – | – | – | – | – | – | – | – | – |
| CCOC(=O)CC(=O)c1ccncn1 | 13 | 12 | 15 | 35 | 20 | – | – | – | – | – | – | – | – | – | – | – | – | – | – | – | – |
| CCOC(=O)CC(=O)c1nccc2ccccc12 | 34 | 30 | 30 | 35 | 26 | 6.25 (≈ 25.7 µM) | 12.5 (≈ 51.4 µM) | 15 | 18 | 6.25 (≈ 25.7 µM) | 12.5 (≈ 51.4 µM) | 19 | 12.5 (≈ 51.4 µM) | 12.5 (≈ 51.4 µM) | 20 | 17 | 6.25 (≈ 25.7 µM) | 22 | 22 | 18 | MIC (Klebsiella pneumoniae [16]): 6.25 µg/mL (≈ 25.7 µM) |
| CCOC(=O)CC(=O)c1cnc(Cl)cn1 | 34 | 31 | 30 | 14 | 40 | 6.25 (≈ 27.3 µM) | 6.25 (≈ 27.3 µM) | 22 | 26 | 6.25 (≈ 27.3 µM) | 6.25 (≈ 27.3 µM) | 24 | 6.25 (≈ 27.3 µM) | 6.25 (≈ 27.3 µM) | 21 | 25 | 6.25 (≈ 27.3 µM) | 23 | 20 | 24 | MIC (Klebsiella pneumoniae [16]): 6.25 µg/mL (≈ 27.3 µM) |
| CCOC(=O)CC(=O)c1cc2ccccc2cn1 | 17 | 21 | 30 | 23 | 29 | 12.5 (≈ 51.4 µM) | 6.25 (≈ 25.7 µM) | 27 | 23 | 12.5 (≈ 51.4 µM) | 6.25 (≈ 25.7 µM) | 19 | 6.25 (≈ 25.7 µM) | 6.25 (≈ 25.7 µM) | 22 | 23 | 12.5 (≈ 51.4 µM) | 16 | 23 | 25 | MIC (Klebsiella pneumoniae [16]): 12.5 µg/mL (≈ 51.4 µM) |
| CCOC(=O)CC(=O)c1nccn1C | 14 | 30 | 30 | 35 | 11 | – | – | – | – | – | – | – | – | – | – | – | – | – | – | – | – |
| CCOC(=O)CC(=O)c1cccnc1 | 19 | 30 | 30 | 35 | 30 | – | – | – | – | – | – | – | – | – | – | – | – | – | – | – | – |
| CCOC(=O)CC(=O)c1ccncc1 | 10 | 12 | 31 | 10 | 39 | – | – | – | – | – | – | – | – | – | – | – | – | – | – | – | – |
| CCOC(=O)CC(=O)c1cn(C(=O)OC(C)(C)C)c2ccccc12 | 39 | 20 | 30 | 23 | 33 | – | – | – | – | – | – | – | – | – | – | – | – | – | – | – | – |
| CCOC(=O)CC(=O)c1ncccn1 | 20 | 17 | 10 | 37 | 23 | 6.25 (≈ 32.2 µM) | 12.5 (≈ 64.4 µM) | 22 | 25 | 6.25 (≈ 32.2 µM) | 12.5 (≈ 64.4 µM) | 24 | 12.5 (≈ 64.4 µM) | 12.5 (≈ 64.4 µM) | 22 | 18 | 6.25 (≈ 32.2 µM) | 22 | 23 | 17 | MIC (Klebsiella pneumoniae [16]): 6.25 µg/mL (≈ 32.2 µM) |
| CCOC(=O)CC(=O)c1nccn1CCOC | 14 | 24 | 21 | 26 | 28 | – | – | – | – | – | – | – | – | – | – | – | – | – | – | – | – |
| CCOC(=O)C(C)C(=O)c1nccc2ccccc12 (stereo unspecified) | 19 | 20 | 25 | 30 | 24 | – | – | – | – | – | – | – | – | – | – | – | – | – | – | – | – |
| CCOC(=O)CC(=O)c1ccccn1 | 36 | 22 | 25 | 27 | 21 | – | – | – | – | – | – | – | – | – | – | – | – | – | – | – | – |
| Cc1cc(C2CCCCC2)n(O)c(=O)c1.NCCO [CICLOPIROX OLAMINE] | – | – | – | – | – | – | 6.25 | 27 | 26 | – | 3.12 | – | 6.25 | 3.12 | – | 27 | – | – | – | 23 | – |
| O=C(O)c1cn(C2CC2)c2cc(N3CCNCC3)c(F)cc2c1=O [CIPROFLOXACIN] | – | – | – | – | – | 6.25 (≈ 18.9 µM) | – | – | – | 6.25 (≈ 18.9 µM) | – | 32 | – | – | 28 | – | 6.25 (≈ 18.9 µM) | 23 | 23 | – | MIC (Klebsiella pneumoniae [16]): 6.25 µg/mL (≈ 18.9 µM) |
